ChEMBL document CHEMBL4373713, “Effect of 1-Deoxynojirimycin Isolated from Mulberry Leaves on Glucose Metabolism and Gut Microbiota in a Streptozotocin-Induced Diabetic Mouse Model” (J Nat Prod, 2019)
Calls of active or inactive are those of the source.

Experiments:
Format in all cases: functional, organism-based
Mus musculus [1] = assay: Antidiabetic activity in po dosed STZ-induced Kunming mouse model of diabetes assessed as reduction in fasting serum glucose level administered QD administered via gavage for 4 weeks and measured 2 weeks during compound dosing
Procedure, shortened: (§1)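 Fasting serum glucose was taken from the tail tip on days 0, 7, 14, 21 and 28 in STZ (35 mg/kg i.p.)/high-fat-diet Kunming mice. Mice were gavaged once daily at 31.25, 62.5 or 125 mg/kg in 0.5 mL, n=10 per group.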

Mus musculus [2] = assay: Antidiabetic activity in STZ-induced Kunming mouse model of diabetes assessed as reduction in serum glucose level 125 mg/kg, po administered QD administered via gavage for 4 weeks and measured 4 weeks during compound dosing; procedure, shortened: as §1
Mus musculus [3] = assay: Antidiabetic activity in STZ-induced Kunming mouse model of diabetes assessed as increase in glucose tolerance 31.25 to 125 mg/kg, po administered QD administered via gavage for 4 weeks and measured on day 26 followed by glucose challenge after 30 mins during compound dosing by OGTT
Procedure, shortened: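 On treatment day 26, after a 12 h fast, diabetic mice received oral glucose at 2.0 g/kg. Tail-tip blood glucose was read at 0, 30, 60, 90 and 120 min. Daily gavage dosing was 31.25–125 mg/kg, n=10 per group.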

Mus musculus [4] = assay: Antidiabetic activity in po dosed STZ-induced Kunming mouse model of diabetes assessed as reduction in fasting serum insulin level administered QD administered via gavage for 4 weeks
Procedure, shortened: (§2)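 Fasting serum insulin was measured by commercial kit on plasma from orbital-sinus blood taken after an overnight fast at day 28. HOMA-IR was derived to assess insulin sensitivity. Diabetic mice were gavaged daily at 31.25–125 mg/kg. Mean ± SD, Duncan's test.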

Mus musculus [5] = assay: Antidiabetic activity in po dosed STZ-induced Kunming mouse model of diabetes assessed as reduction in HOMA-IR index level administered QD administered via gavage for 4 weeks; procedure, shortened: as §2
Mus musculus [6] = assay: Antidiabetic activity in po dosed STZ-induced Kunming mouse model of diabetes assessed as increase in IR phosphorylation at (Tyr 999 residues) expression in liver administered QD administered via gavage for 4 weeks by Western blot analysis
Procedure, shortened: (§3)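 Livers from diabetic mice after 28 days of daily gavage (31.25–125 mg/kg) were homogenized and spun at 14 000g, 4 °C. Proteins were run on 10% SDS-PAGE and transferred to PVDF, then blocked in 5% milk for 1 h. Primary antibodies (GK, PK, PFK, PCB, PEPCK, FBPase, G-6-Pase, p-IR Tyr999, p-IRS-1 Ser307) were applied for 1 h at 25 °C, followed by HRP anti-rabbit IgG and ECL detection. Mean ± SD, Duncan's test.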

Mus musculus [7] = assay: Antidiabetic activity in po dosed STZ-induced Kunming mouse model of diabetes assessed as decrease in IRS-1 (Ser 307 residues) expression in liver administered QD administered via gavage for 4 weeks by Western blot analysis; procedure, shortened: as §3
Mus musculus [8] = assay: Antidiabetic activity in STZ-induced Kunming mouse model of diabetes assessed as reduction in TG level at 31.25 to 125 m/kg, po administered QD administered via gavage for 4 weeks
Procedure, shortened: (§4)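 STZ/high-fat-diet diabetic Kunming mice (n=10/group) were gavaged daily for 28 days at 31.25–125 mg/kg. After an overnight fast, orbital-sinus blood was taken and plasma was spun at 1000g, 4 °C. TC, TG and HDL-C were measured by kit. LDL-C was calculated by Friedewald: TC − (HDL-C + TG/2.2), with TG below 4.5 mmol/L. Data are mean ± SD, Duncan's test.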

Mus musculus [9] = assay: Antidiabetic activity in STZ-induced Kunming mouse model of diabetes assessed as increase in HDL-C level at 31.25 to 125 m/kg, po administered QD administered via gavage for 4 weeks; procedure, shortened: as §4
Mus musculus [10] = assay: Antidiabetic activity in STZ-induced Kunming mouse model of diabetes assessed as decrease in TC level at 125 m/kg, po administered QD administered via gavage for 4 weeks; procedure, shortened: as §4
Mus musculus [11] = assay: Antidiabetic activity in STZ-induced Kunming mouse model of diabetes assessed as decrease in LDL-C level at 62.5 to 125 m/kg, po administered QD administered via gavage for 4 weeks; procedure, shortened: as §4
Mus musculus [12] = assay: Antidiabetic activity in STZ-induced Kunming mouse model of diabetes assessed as increase in LPL mRNA level at 31.25 to 125 m/kg, po administered QD administered via gavage for 4 weeks by RT-PCR analysis
Procedure, shortened: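 Liver RNA was Trizol-extracted and reverse-transcribed. qPCR ran 95 °C 10 min, then 45 cycles of 95 °C 15 s, 55 °C 20 s and 72 °C 30 s. LPL was normalized to β-actin and quantified by 2−ΔΔCt. Samples came from STZ/high-fat-diet diabetic mice gavaged daily for 28 days at 31.25–125 mg/kg.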

Mus musculus [13] = assay: Antidiabetic activity in po dosed STZ-induced Kunming mouse model of diabetes assessed as reduction in ALT activity administered QD administered via gavage for 4 weeks
Procedure, shortened: (§5)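 Diabetic mice (high-fat diet plus STZ 35 mg/kg i.p.) were dosed by gavage once daily for 28 days at 31.25–125 mg/kg. After an overnight fast at endpoint, liver and plasma were collected. ALT, hepatic glycogen and pyruvic acid were measured with commercial kits.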

Mus musculus [14] = assay: Antidiabetic activity in STZ-induced Kunming mouse model of diabetes assessed as increase in hepatic glycogen level at 31.25 to 125 m/kg, po administered QD administered via gavage for 4 weeks; procedure, shortened: as §5
Mus musculus [15] = assay: Antidiabetic activity in STZ-induced Kunming mouse model of diabetes assessed as decrease in pyruvic acid level at 31.25 to 125 m/kg, po administered QD administered via gavage for 4 weeks; procedure, shortened: as §5
Mus musculus [16] = assay: Antidiabetic activity in STZ-induced Kunming mouse model of diabetes assessed as increase in GK expression level in liver at 62.5 to 125 m/kg, po administered QD administered via gavage for 4 weeks by Western blot analysis; procedure, shortened: as §3
Mus musculus [17] = assay: Antidiabetic activity in STZ-induced Kunming mouse model of diabetes assessed as increase in PK expression level in liver at 62.5 to 125 m/kg, po administered QD administered via gavage for 4 weeks by Western blot analysis; procedure, shortened: as §3
Mus musculus [18] = assay: Antidiabetic activity in STZ-induced Kunming mouse model of diabetes assessed as increase in PFK expression level in liver at 125 m/kg, po administered QD administered via gavage for 4 weeks by Western blot analysis; procedure, shortened: as §3
Mus musculus [19] = assay: Antidiabetic activity in STZ-induced Kunming mouse model of diabetes assessed as down regulation of PCB expression level in liver at 62.5 to 125 m/kg, po administered QD administered via gavage for 4 weeks by Western blot analysis; procedure, shortened: as §3
Mus musculus [20] = assay: Antidiabetic activity in STZ-induced Kunming mouse model of diabetes assessed as down regulation of PEPCK expression level in liver at 62.5 to 125 m/kg, po administered QD administered via gavage for 4 weeks by Western blot analysis; procedure, shortened: as §3

Measured: Activity

OC[C@H]1NC[C@H](O)[C@@H](O)[C@@H]1O
active: Mus musculus [1] Dose-dependent effect | Mus musculus [2] | Mus musculus [3] | Mus musculus [4] Dose-dependent effect | Mus musculus [5] Dose-dependent effect | Mus musculus [6] Dose-dependent effect | Mus musculus [7] Dose-dependent effect | Mus musculus [8] | Mus musculus [9] | Mus musculus [10] | Mus musculus [11] | Mus musculus [12] | Mus musculus [13] Dose-dependent effect | Mus musculus [14] | Mus musculus [15] | Mus musculus [16] | Mus musculus [17] | Mus musculus [18] | Mus musculus [19] | Mus musculus [20]
